From ChEMBL document CHEMBL2176984, “Target Selectivity of FimH Antagonists” (J Med Chem, 2012)
Calls of active or inactive are those of the source. The calls are words filed in the database; no cut-off is given here.

How the values were obtained:
[1] = biological target: T1, C-type lectin domain family 4 member K (Homo sapiens, UniProt Q9UJ71); assay: Displacement of biotinylated-TM PAA from human langerin after 3 hrs by colorimetry
[2] = biological target: T2, Macrophage mannose receptor 1 (Homo sapiens, UniProt P22897); assay: Displacement of biotinylated-TM PAA from human MMR after 3 hrs by colorimetry
T2 sequence (P22897 whole entry): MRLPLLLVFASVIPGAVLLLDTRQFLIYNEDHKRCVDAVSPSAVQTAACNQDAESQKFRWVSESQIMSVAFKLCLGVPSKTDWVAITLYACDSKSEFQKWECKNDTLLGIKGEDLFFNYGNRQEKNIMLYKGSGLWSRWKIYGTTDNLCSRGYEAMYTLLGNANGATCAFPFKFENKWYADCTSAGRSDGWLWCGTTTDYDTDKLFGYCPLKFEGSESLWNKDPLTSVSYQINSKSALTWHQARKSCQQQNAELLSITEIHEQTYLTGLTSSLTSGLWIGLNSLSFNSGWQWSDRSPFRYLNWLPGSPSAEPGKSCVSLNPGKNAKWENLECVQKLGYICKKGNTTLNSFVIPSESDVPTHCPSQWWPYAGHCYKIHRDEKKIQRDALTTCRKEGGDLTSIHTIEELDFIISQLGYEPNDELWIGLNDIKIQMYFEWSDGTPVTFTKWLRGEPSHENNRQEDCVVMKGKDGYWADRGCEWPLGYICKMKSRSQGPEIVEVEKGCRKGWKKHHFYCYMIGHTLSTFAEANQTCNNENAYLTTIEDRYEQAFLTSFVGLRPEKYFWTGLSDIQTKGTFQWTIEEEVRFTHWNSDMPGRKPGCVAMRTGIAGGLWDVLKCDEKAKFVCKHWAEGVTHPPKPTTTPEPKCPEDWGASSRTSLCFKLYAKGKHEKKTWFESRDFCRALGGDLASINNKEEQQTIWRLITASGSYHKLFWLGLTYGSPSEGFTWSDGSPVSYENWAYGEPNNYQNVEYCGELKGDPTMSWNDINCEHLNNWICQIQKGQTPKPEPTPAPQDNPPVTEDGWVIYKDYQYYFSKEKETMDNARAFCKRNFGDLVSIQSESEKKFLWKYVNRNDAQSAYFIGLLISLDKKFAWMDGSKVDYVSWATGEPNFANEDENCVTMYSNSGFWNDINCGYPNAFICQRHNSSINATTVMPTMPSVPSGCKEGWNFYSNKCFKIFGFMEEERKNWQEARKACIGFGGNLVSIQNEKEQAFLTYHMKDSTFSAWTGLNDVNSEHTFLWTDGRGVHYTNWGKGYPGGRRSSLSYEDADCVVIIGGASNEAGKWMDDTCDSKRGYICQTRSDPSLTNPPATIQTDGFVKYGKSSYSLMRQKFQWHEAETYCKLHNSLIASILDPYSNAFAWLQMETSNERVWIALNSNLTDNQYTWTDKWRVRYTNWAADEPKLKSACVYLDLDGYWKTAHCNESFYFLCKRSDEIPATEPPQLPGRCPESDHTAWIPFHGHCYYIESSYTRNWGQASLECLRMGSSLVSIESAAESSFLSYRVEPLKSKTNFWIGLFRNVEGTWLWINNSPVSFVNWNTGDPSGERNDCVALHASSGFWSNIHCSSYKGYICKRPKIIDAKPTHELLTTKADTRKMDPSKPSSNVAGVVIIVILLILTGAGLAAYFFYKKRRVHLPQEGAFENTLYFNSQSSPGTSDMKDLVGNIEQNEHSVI

[3] = Cmax in mouse; type: ADME, organism-based; conditions: in vivo
[4] = biological target: T3, C-type lectin domain family 4 member C (Homo sapiens) (UniProt Q8WTT0); assay: Displacement of biotinylated-TM PAA from human DLEC at 1 mM after 3 hrs by colorimetry
T3 sequence (whole entry): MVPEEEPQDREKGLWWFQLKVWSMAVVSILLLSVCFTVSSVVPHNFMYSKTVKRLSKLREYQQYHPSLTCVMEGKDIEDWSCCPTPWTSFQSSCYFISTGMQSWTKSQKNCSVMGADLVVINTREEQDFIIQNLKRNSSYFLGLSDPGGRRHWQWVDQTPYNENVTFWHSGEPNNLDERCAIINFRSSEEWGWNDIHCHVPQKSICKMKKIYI
In short: (§1)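 Proteins were coated overnight at 4 °C in 20 mM HEPES pH 7.4, 150 mM NaCl and 10 mM CaCl2, then blocked with 3% BSA for 2 h at 4 °C. FimH was a CRD-thrombin-6His construct expressed in E. coli HM125; DC-SIGN and DC-SIGNR were CRD-Fc chimeras made in stably transfected CHO-K1. Compound at 1 mM final was co-added with streptavidin-HRP-coupled TM-PAA, incubated 3 h at 25 °C and 350 rpm, then read by ABTS OD 415 nm. No-antagonist signal was set to 100% and no-polymer background to 0%.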

[5] = biological target: T4, C-type lectin domain family 6 member A (Homo sapiens) (UniProt Q6EIG7); assay: Displacement of biotinylated-TM PAA from human Dectin-2 at 1 mM after 3 hrs by colorimetry; in short: as §1
T4 sequence (whole entry): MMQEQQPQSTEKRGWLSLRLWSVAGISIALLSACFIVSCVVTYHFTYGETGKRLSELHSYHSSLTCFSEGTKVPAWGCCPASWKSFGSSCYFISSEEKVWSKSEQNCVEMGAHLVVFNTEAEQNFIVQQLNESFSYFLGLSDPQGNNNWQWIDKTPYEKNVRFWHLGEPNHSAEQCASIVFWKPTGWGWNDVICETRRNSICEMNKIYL

[6] = biological target: T1, C-type lectin domain family 4 member K; assay: Displacement of biotinylated-TM PAA from human langerin at 1 mM after 3 hrs by colorimetry; in short: as §1
[7] = biological target: T5, Pulmonary surfactant-associated protein D (Homo sapiens) (UniProt P35247); assay: Displacement of biotinylated-TM PAA from human SP-D at 1 mM after 3 hrs by colorimetry; in short: as §1
T5 sequence (whole entry): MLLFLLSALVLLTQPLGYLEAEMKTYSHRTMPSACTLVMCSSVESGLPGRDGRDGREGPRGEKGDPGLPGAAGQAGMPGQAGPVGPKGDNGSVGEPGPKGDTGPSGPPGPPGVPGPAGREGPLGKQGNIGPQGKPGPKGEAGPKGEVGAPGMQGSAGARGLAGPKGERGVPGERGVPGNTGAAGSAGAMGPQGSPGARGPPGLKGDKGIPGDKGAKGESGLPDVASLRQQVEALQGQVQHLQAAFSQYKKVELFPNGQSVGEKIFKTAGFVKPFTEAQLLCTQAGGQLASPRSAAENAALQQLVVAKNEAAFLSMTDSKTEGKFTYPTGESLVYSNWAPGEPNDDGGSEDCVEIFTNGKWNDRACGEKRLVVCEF

[8] = biological target: T6, Macrophage mannose receptor 1 (Homo sapiens) (UniProt P22897); assay: Displacement of biotinylated-TM PAA from human MMR at 1 mM after 3 hrs by colorimetry; in short: as §1
T6 sequence (whole entry): T2 sequence (P22897 whole entry)

[9] = biological target: T7, C-type lectin domain family 4 member M (Homo sapiens) (UniProt Q9H2X3); assay: Displacement of biotinylated-TM PAA from human DC-SIGNR at 1 mM after 3 hrs by colorimetry; in short: as §1
T7 sequence (whole entry): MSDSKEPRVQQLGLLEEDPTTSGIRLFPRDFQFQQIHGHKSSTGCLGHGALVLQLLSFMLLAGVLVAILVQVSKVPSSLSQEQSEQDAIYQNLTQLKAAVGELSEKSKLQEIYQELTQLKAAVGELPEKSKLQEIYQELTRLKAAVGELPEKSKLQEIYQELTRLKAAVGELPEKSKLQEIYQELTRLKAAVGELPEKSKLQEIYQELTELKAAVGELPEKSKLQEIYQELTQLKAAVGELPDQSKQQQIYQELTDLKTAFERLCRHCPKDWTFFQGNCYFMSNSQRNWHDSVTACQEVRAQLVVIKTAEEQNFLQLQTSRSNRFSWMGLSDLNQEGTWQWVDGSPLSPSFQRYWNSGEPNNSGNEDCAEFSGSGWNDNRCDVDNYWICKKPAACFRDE

[10] = biological target: T8, CD209 antigen (Homo sapiens) (UniProt Q9NNX6); assay: Displacement of biotinylated-TM PAA from human DC-SIGN at 1 mM after 3 hrs by colorimetry; in short: as §1
T8 sequence (whole entry): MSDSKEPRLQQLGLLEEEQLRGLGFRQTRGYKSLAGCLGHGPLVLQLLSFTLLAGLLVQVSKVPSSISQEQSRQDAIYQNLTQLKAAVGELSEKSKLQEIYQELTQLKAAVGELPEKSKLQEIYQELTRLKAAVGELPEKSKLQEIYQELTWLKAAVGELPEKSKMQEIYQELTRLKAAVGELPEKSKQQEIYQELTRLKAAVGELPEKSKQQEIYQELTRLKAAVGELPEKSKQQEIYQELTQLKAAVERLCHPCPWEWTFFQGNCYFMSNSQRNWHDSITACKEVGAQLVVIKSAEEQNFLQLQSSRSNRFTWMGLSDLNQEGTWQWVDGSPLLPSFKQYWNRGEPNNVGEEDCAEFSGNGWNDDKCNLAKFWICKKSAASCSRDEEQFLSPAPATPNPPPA

[11] = biological target: Mannose-binding protein C (Homo sapiens) (UniProt P11226); assay: Displacement of biotinylated-TM PAA from human MBP at 1 mM after 3 hrs by colorimetry; in short: as §1
Escherichia coli [12] = assay: Displacement of biotinylated-TM PAA from Escherichia coli FimH expressed in Escherichia coli HM125 at 1 mM after 3 hrs by colorimetry; in short: as §1
[13] = Displacement of biotinylated-TM PAA from Escherichia coli FimH expressed in Escherichia coli HM125 after 3 hrs by colorimetry
[14] = biological target: T3, C-type lectin domain family 4 member C (Homo sapiens); assay: Displacement of biotinylated-TM PAA from human DLEC at 50 mM after 3 hrs by colorimetry
In short: (§2)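 α-D-mannose served as the positive control at 50 mM final, mixed with streptavidin-HRP-TM-PAA and applied to lectin-coated wells. Wells were coated overnight at 4 °C in HEPES/NaCl/10 mM CaCl2 at pH 7.4 and blocked with BSA. Incubation was 3 h at 25 °C, followed by four washes and ABTS development for 4 min, stopped with oxalic acid, OD 415 nm. Binding is expressed as % of the antagonist-free signal after subtracting the polymer-free background.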

[15] = biological target: T4, C-type lectin domain family 6 member A (Homo sapiens); assay: Displacement of biotinylated-TM PAA from human Dectin-2 at 50 mM after 3 hrs by colorimetry; in short: as §2
[16] = biological target: T1, C-type lectin domain family 4 member K; assay: Displacement of biotinylated-TM PAA from human langerin at 50 mM after 3 hrs by colorimetry; in short: as §2
[17] = biological target: T5, Pulmonary surfactant-associated protein D (Homo sapiens); assay: Displacement of biotinylated-TM PAA from human SP-D at 50 mM after 3 hrs by colorimetry; in short: as §2
[18] = biological target: T6, Macrophage mannose receptor 1 (Homo sapiens); assay: Displacement of biotinylated-TM PAA from human MMR at 50 mM after 3 hrs by colorimetry; in short: as §2
[19] = biological target: T7, C-type lectin domain family 4 member M (Homo sapiens); assay: Displacement of biotinylated-TM PAA from human DC-SIGNR at 50 mM after 3 hrs by colorimetry; in short: as §2
[20] = biological target: T8, CD209 antigen (Homo sapiens); assay: Displacement of biotinylated-TM PAA from human DC-SIGN at 50 mM after 3 hrs by colorimetry; in short: as §2
[21] = biological target: Mannose-binding protein C (Homo sapiens) (UniProt P11226); assay: Displacement of biotinylated-TM PAA from human MBP at 50 mM after 3 hrs by colorimetry; in short: as §2
Escherichia coli [22] = assay: Displacement of biotinylated-TM PAA from Escherichia coli FimH expressed in Escherichia coli HM125 at 50 mM after 3 hrs by colorimetry; in short: as §2
[23] = biological target: T9, C-type lectin domain family 4 member C (Homo sapiens, UniProt Q8WTT0); assay: Displacement of biotinylated-TM PAA from human DLEC after 3 hrs by colorimetry
T9 sequence (Q8WTT0 whole entry): T3 sequence (whole entry)

Chain of Mannose-binding protein C (Homo sapiens) (P11226 whole entry): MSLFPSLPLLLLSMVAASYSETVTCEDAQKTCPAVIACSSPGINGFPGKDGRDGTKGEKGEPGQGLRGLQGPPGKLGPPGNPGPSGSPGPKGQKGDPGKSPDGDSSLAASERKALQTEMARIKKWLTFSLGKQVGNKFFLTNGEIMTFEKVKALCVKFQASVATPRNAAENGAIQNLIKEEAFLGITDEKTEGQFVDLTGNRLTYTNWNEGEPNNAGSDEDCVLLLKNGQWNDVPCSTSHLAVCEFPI
T1 sequence (Q9UJ71 whole entry, the tested form may be a part): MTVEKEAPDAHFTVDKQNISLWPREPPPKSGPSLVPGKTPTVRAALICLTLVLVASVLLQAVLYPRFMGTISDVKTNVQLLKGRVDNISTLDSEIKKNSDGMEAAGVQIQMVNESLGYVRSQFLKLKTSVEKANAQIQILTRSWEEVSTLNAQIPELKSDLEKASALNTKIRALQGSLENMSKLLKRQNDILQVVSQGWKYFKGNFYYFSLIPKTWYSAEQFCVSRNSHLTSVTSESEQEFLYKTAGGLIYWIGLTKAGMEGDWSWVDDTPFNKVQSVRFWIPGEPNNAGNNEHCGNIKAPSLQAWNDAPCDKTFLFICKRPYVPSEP

Row | IC50 [2] | Cmax [3] | inhibition [4] | inhibition [5] | inhibition [6] | inhibition [7] | inhibition [8] | inhibition [9] | inhibition [10] | inhibition [11] | inhibition (Escherichia coli [12]) | IC50 [13] | other results | SMILES
1 | 1000 µM | 97 µM | inactive | inactive | 63% | inactive | 54% | inactive | inactive | inactive | Active | – | IC50 [1]: 1000 µM | O=C(O)c1ccc(-c2ccc(O[C@H]3O[C@H](CO)[C@@H](O)[C@H](O)[C@@H]3O)c(Cl)c2)cc1
2 | – | 144 µM | inactive | inactive | inactive | inactive | inactive | inactive | inactive | inactive | Active | 0.065 µM | – | CCCCCCCO[C@H]1O[C@H](CO)[C@@H](O)[C@H](O)[C@@H]1O
3 | – | – | – | – | – | – | – | – | – | – | – | – | inhibition [14]: > 90%; inhibition [15]: > 90%; inhibition [16]: > 90%; inhibition [17]: > 90%; inhibition [18]: > 90%; inhibition [19]: > 90%; inhibition [20]: > 90%; inhibition [21]: > 90%; inhibition (Escherichia coli [22]): > 90% | OC[C@H]1OC(O)[C@@H](O)[C@@H](O)[C@@H]1O (stereo not given in full)
4 | – | 80 µM | 50% | inactive | inactive | inactive | inactive | inactive | inactive | inactive | Active | 0.017 µM | IC50 [23]: 1000 µM | O=C(O)c1ccc(-c2ccc(O[C@H]3O[C@H](CO)[C@@H](O)[C@H](O)[C@@H]3O)cc2)cc1
5 | – | – | inactive | inactive | inactive | inactive | inactive | inactive | inactive | inactive | Active | 0.031 µM | – | CN1CCN(c2c(Nc3ccc(O[C@H]4O[C@H](CO)[C@@H](O)[C@H](O)[C@@H]4O)c(Cl)c3)c(=O)c2=O)CC1
6 | 1000 µM | – | inactive | inactive | inactive | inactive | 58% | inactive | inactive | inactive | Active | 0.02 µM | – | O=C(O)c1ccc2c(ccn2-c2ccc(O[C@H]3O[C@H](CO)[C@@H](O)[C@H](O)[C@@H]3O)c(Cl)c2)c1
